Measurements collected from several papers.
Protocols differ between the studies behind these lines. ≈ marks a conversion by molar mass, not a printed value.

| SMILES | organism | test | system | setting | endpoint | value |
| --- | --- | --- | --- | --- | --- | --- |
| CCCCCCCCCCCCCCCC(=O)C(F)(F)P(=O)(O)O | Bacillus subtilis | microbial growth | ATCC23857 |  | MIC | 200 µg/mL |
| CC[C@H](C)C[C@H](C)CCCCCCCCC(=O)N[C@H]1C[C@@H](O)[C@@H](NCCN)NC(=O)[C@@H]2[C@@H](O)CCN2C(=O)[C@H]([C@H](O)CCN)NC(=O)[C@H]([C@H](O)[C@@H](O)c2ccc(O)cc2)NC(=O)[C@@H]2C[C@@H](O)CN2C(=O)[C@H]([C@@H](C)O)NC1=O | Nakaseomyces glabratus | microbial growth, broth dilution | MY1381 |  | MIC | 0.25 µg/mL |
| CCCCCOc1ccc(-c2cc(-c3ccc(C(=O)N[C@H]4C[C@@H](O)[C@@H](O)NC(=O)[C@@H]5[C@@H](O)[C@@H](C)CN5C(=O)[C@H]([C@H](O)CC(N)=O)NC(=O)[C@H]([C@H](O)[C@@H](O)c5ccc(O)c(OS(=O)(=O)O)c5)NC(=O)[C@@H]5C[C@@H](O)CN5C(=O)[C@H]([C@@H](C)O)NC4=O)cc3)no2)cc1 | Nakaseomyces glabratus | microbial growth |  |  | MIC50 | 0.06 µg/mL (≈ 0.0472 µM) |
| NC[C@H]1O[C@H](O[C@H]2[C@H](O)[C@@H](O[C@H]3O[C@H](CO)[C@@H](O)[C@H](N)[C@H]3O)[C@H](N)C[C@@H]2N)[C@H](N)C[C@@H]1O | Listeria monocytogenes | microbial growth | ATCC19115 |  | MIC | 4.7 µg/mL |
| CC1(C)S[C@@H]2[C@H](NC(=O)[C@H](N)c3ccccc3)C(=O)N2[C@H]1C(=O)O | Listeria monocytogenes | microbial growth, well diffusion | ATCC7644 | 60000 µg/mL | inhibition zone | 27 mm |
| C=CCCCCCCCCC(=O)C(F)(F)P(=O)(O)O | Bacillus subtilis | microbial growth | ATCC23857 |  | MIC | 200 µg/mL |
| CCCSc1ccc2nc(NC(=O)OC)[nH]c2c1 | Cryptococcus neoformans | microbial growth, broth dilution |  | 72 h, clinical isolate | IC50 | 1.25 µM |
| O=C(CCCCC1CCCCC1)CP(=O)(O)O | Bacillus subtilis | microbial growth | ATCC23857 |  | MIC | 25 µg/mL |
| CCCC[C@H]1CN(c2cccc(OC(F)(F)F)c2)C(=O)CN1Cc1cncn1Cc1ccc(Br)cc1 | Cryptococcus neoformans | microbial growth, broth dilution |  |  | MIC | 3 to 6 µM |
| CC(C)CCCCCCCCCCCCCCc1cc(O)cc(O)c1 | Listeria monocytogenes | microbial growth | ATCC19115 |  | IC50 | 20.3 µM |
| CCCC(=O)CP(=O)(O)O | Bacillus subtilis | microbial growth | ATCC23857 |  | MIC | > 200 µg/mL |
| CCCCCCCCCCCCCCCc1cc(O)cc(O)c1 | Listeria monocytogenes | microbial growth | ATCC19115 |  | IC50 | > 200 µM |
| Cc1ccccc1C(=O)NN=Cc1ccc(O)c(Br)c1 | Cryptococcus neoformans | microbial killing |  |  | MFC | 4 µg/mL (≈ 12 µM) |
| CC(C)C(C)CCCCCCCCCCCc1cc(O)cc(O)c1 (stereo not drawn) | Listeria monocytogenes | microbial growth | ATCC19115 |  | IC50 | 34.2 µM |
| C[C@@H]1[C@H](O)[C@@H](C)/C=C/C=C/C=C/C=C/C=C/C=C/C=C/[C@H](O[C@@H]2O[C@H](C)[C@@H](O)[C@H](N)[C@@H]2O)C[C@@H]2O[C@](O)(C[C@@H](O)C[C@@H](O)[C@H](O)CC[C@@H](O)C[C@@H](O)CC(=O)O[C@H]1C)C[C@H](O)[C@H]2C(=O)O | Cryptococcus neoformans | microbial growth | ATCC90113 |  | MIC | 1.25 µg/mL |
